Bioassay records from PubChem.
HSV augment: HSV replication enhancement; maximum fold increase; HSV replication augmentation in cells, fold increase; 0.005% of 220,000 active; in the data active = maximum fold increase above about 1.5; inconclusive = no clear call, values can overlap the other calls; tested in PC3 cells
STAT3 act: STAT3 signaling activation | U3A cells, IL-6 STAT3-luciferase reporter, luminescence; 100% = signal with IL-6 EC80 alone | activation (% of control), % at 5.6 µM | 0.91% of 190,000 active;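 active = activation above the screen-wide mean of compound activation plus 3 SD, cut at about 130% in these data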;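 also: 0% = background luminescence of wells with medium and substrate only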
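Detection: reporter luminescence signal / Assay system: STAT1-lacking human U3A cells, STAT3 luciferase reporter / Incubation: compound pre-incubation 1 h before IL-6, then 6 h stimulation at 37 °C / Control set: IL-6-only high control / Read-out: % activation relative to IL-6 control / Probe or stimulus: Interleukin-6, 33 ng/mL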
STAT3 inh-1: reduces IL-6 driven STAT3 reporter signal | U3A cells, IL-6 STAT3-luciferase reporter, luminescence; host cell line lacks STAT1 | inhibition, % at 5.5 µM | 0.89% of 190,000 active | AID 862;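 active = inhibition above the mean inhibition across all screened compounds plus 3 SD, cut at about 44% in these data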;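 also: 0% = DMSO only wells and 100% = 100 µM nifuroxazide control wells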
KCC2 mod: modulators of human KCC2 chloride dependent transport; Q9H2X9; KCC2 cells, thallium flux FluoZin-2 fluorescence; B-score of Tl+ flux slope (higher = more flux/activation; lower = inhibition) at 10 µM; 2.2% of 190,000 active;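 active = thallium flux slope and its plate-corrected score both differing from the plate sample mean at a set confidence after two filtering rounds, in either direction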;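 also: slope of fluorescence scaled to starting intensity during 10 to 20 s after thallium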
STAT1 inh: inhibitors of IFN-gamma induced STAT1 signaling; NIH 3T3 STAT1-luciferase reporter, luminescence; inhibition, % at 5.5 µM; 0.35% of 200,000 active; AID 920;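 active = inhibition above a set limit, the mean inhibition across all tested compounds plus 3 SD, cut at about 34% in these data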;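 also: 0% = IFN-gamma with DMSO and 100% = IFN-gamma with 300 µM nifuroxazide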
STAT1 act: STAT1 signaling activation; NIH 3T3 STAT1-luciferase reporter, IFN-gamma, luminescence; 100% = IFN-gamma alone, no compound; activation (% of control), % at 5.5 µM; 2.6% of 200,000 active; AID 932;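 active = activation above the screen-wide mean activation plus 3 SD, cut at about 130% in these data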;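 also: raw ratio to IFN-gamma control signal so 100% means no change and 0% no light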
STAT3 inh-2: confirmation of STAT3 signaling inhibitors. 45% of 1,200 active. inhibition, % at 5.7 µM. shares compounds with STAT3 inh-1. U3A cells, IL-6 STAT3 luciferase reporter, luminescence; cell line lacks STAT1;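 active = inhibition above the hit cutoff computed for the primary STAT3 screen, cut at about 44% in these data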;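 also: 0% = IL-6 plus DMSO and 100% = IL-6 plus nifuroxazide control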
NFkB inh STAT3ct: inhibits NF-kappaB, counter-screen to STAT3 inhibitors | HEK293T NF-kB luciferase reporter, TNF-alpha induced | inhibition, % at 5.7 µM | 36% of 1,200 active | shares compounds with STAT3 inh-1;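 active = inhibition above the mean of solvent-only control wells plus 3 SD, cutoff set per campaign, cut at about 13% in these data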;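 also: 0% = TNF-alpha with DMSO and 100% = TNF-alpha with MG high control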
STAT1 inh 2: inhibits STAT1, counter-screen to STAT3 inhibitors; shares compounds with STAT3 inh-1; NIH 3T3 STAT1-luciferase reporter, IFN-gamma induced, luminescence; inhibition, % at 5.7 µM; 27% of 1,200 active;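 active = inhibition above the mean plus 3 SD of solvent-only control wells, limit set per screening run, cut at about 16% in these data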;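 also: 0% = DMSO with IFN-gamma and 100% = nifuroxazide control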
Active calls of the source: *; i = inactive; ? = inconclusive; / = not tested or not shown. Only some compounds are listed: those with a hit (about 5.5% of all), similar ones and a draw of the others.

SMILES	HSV augment	STAT3 act	STAT3 inh-1	KCC2 mod	STAT1 inh	STAT1 act	STAT3 inh-2	NFkB inh STAT3ct	STAT1 inh 2
Cc1nc2sc3c(c2c(=O)n1N)CCC3	i	101	6	-0.41	-3	102	/	/	/
COc1ccccc1N1CCN(C(C)C(=O)Nc2ccc(S(=O)(=O)N3CCOCC3)cc2)CC1 (stereo unspecified)	i	103	-1	0.65	18	84	/	/	/
COc1ccc(-n2cc(C(=O)c3ccccc3O)cn2)cc1	i	50	65*	-0.97	0	100	14	12	-102
Cc1ccc(NC(=O)CN(C)Cc2nc3c(Br)cc(Br)cc3c(=O)[nH]2)cc1	i	101	0	-0.006	2	97	/	/	/
CCOc1ccc(N2CC(C(=O)Nc3ccccc3N3CCOCC3)CC2=O)cc1 (stereo unspecified)	i	100	1	/	-1	100	/	/	/
O=C(Nc1ccc2c(c1)nc1n2CCSC1)c1ccco1	i	51	63*	-2.7	4	96	24	-16	-38
O=C(O)/C=C/c1cnn(-c2ccccc2)c1	i	66	45*	0.94	29	74	13	-14	-29
CCc1nn2cc(C(=O)c3cc(Cl)ccc3O)cnc2c1-c1ccc(F)cc1	i	101	1	-0.62	5	95	/	/	/
Cc1c(C(=O)OCCOc2ccccc2)[nH]c2c1C(=O)CCC2	i	52	59*	-1.9	-19	117	29	-18	-107
CC(C)CC(=O)N(Cc1ccc(F)cc1)C1CCS(=O)(=O)C1 (stereo unspecified)	i	102	6	0.24	3	95	/	/	/
O=C(c1cc(-c2ccc(F)cc2)on1)N1CCCC1	/	66	46*	/	-23	121	10	-34	-84
Cc1cc(NC(=O)COC(=O)[C@H](C)NC(=O)c2ccccc2)no1	i	100	4	-0.98	-2	102	/	/	/
CCOCC(=O)Nc1nc2ccc(OC)cc2s1	i	81	28	/	-28	126	/	/	/
O=C(O)CCS(=O)(=O)c1cccc2cccnc12	i	95	10	/	8	93	/	/	/
CN(C)S(=O)(=O)c1cccc(NC(=O)Cn2cc(C(F)(F)F)cc(Cl)c2=O)c1	i	110	-11	0.061	-7	105	/	/	/
CCOc1ccc(N=c2scc(-c3ccc(OC)cc3)n2CCO)cc1	i	54	59*	/	3	98	18	-2	-5
COc1ccc(C)cc1NC(=O)c1cc2c(s1)CCC2	i	112	-19	-0.26	-12	111	/	/	/
Cc1cc2sc3ccccc3c(=O)c2c(C)c1O	i	101	2	0.61	-8	107	/	/	/
Brc1ccc(-c2nc(-c3ccccn3)no2)o1	i	41	75*	-0.15	36*	67	33	-4	-48
O=C(CN1CCOCC1)Nc1ccc(Oc2ccccc2)cc1	i	96	7	1.7	9	91	/	/	/
Cc1nc(Nc2nc3ccccc3o2)nc2c1CCC2	i	45	70*	/	8	93	28	-7	-66
CCOc1ccccc1N(CC(=O)Nc1ccc(S(=O)(=O)N2CCOCC2)cc1)S(=O)(=O)c1ccc(Cl)cc1	i	103	-4	1	0	100	/	/	/
CCC(=O)c1ccc(OCc2ccc(C(=O)OC)cc2)c(OC)c1	i	103	-3	-0.14	3	98	/	/	/
CC1CCN(S(=O)(=O)c2ccc(Oc3ccc([N+](=O)[O-])cc3)cc2)CC1	/	68	47*	-0.22	12	89	18	-3	1
Cc1ccccc1NC(=O)C(=O)NC(C)CCc1ccccc1 (stereo unspecified)	i	94	7	-1.3	-2	102	/	/	/
CCN(CC)CCNC(=O)C1CCC(=O)N1CCc1ccccc1 (stereo unspecified)	i	99	9	/	2	98	/	/	/
Cc1cc2ncc(-c3ncc(C(F)(F)F)cc3Cl)cn2n1	i	51	64*	/	28	75	42	5	-39
